PubChem BioAssay AID588762 (The Scripps Research Institute Molecular Screening Center, 2011)
The source made the active and inactive calls.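 How the source made its calls: active means fitted IC50 at or below 10 µM in the dose response luciferase test; inactive means IC50 weaker than 10 µM.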

Target: Epstein-Barr virus nuclear antigen 1 (EBNA-1), Human herpesvirus 4
Test: EBNA-1 inhibitors in cellular reporter, late-stage follow-up, cell-based, luciferase, dose response, assay provider data (AID 588762)
Settings: 293T Qp-promoter luciferase reporter, EBNA-1 repression
Outline: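 assay system = human 293T cells transiently co-transfected with Qp-promoter luciferase reporter, Flag-tagged EBNA-1 | times = 48 h at 37 °C after plating | technique = luminescence from Steady-Glo luciferase reagent, rising as EBNA-1 repression lifts | read-out basis = concentration giving half-maximal luminescence stimulation, four-parameter sigmoidal fit | controls = empty-vector transfected cells lacking EBNA-1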

IC50 | Compound
inactive | Cc1cc(C(=O)CSc2nnnn2C2CC2)c(C)n1CC1CCCO1 (centres undefined)
> 148 µM (inactive) | Cc1ccc(C(=O)Nc2nc3ccc(S(C)(=O)=O)cc3s2)cc1
> 148 µM (inactive) | Cc1ccc(C(=O)Nc2nc3ccc(Br)cc3s2)cc1C
> 148 µM (inactive) | Cc1ccc(C(=O)Nc2nc3cc(Br)ccc3s2)cc1C
> 148 µM (inactive) | CS(=O)(=O)c1ccc2nc(NC(=O)c3ccccc3Cl)sc2c1
> 148 µM (inactive) | CS(=O)(=O)c1ccc2nc(NC(=O)c3ccccc3F)sc2c1
inactive | COc1ccc(C(=O)Nc2nc3ccc(S(C)(=O)=O)cc3s2)cc1
> 148 µM (inactive) | CCn1c(C)cc(C(=O)CSc2nnnn2-c2ccccc2)c1C
> 148 µM (inactive) | COc1cccc2sc(NC(=O)c3ccc(C)c(C)c3)nc12
> 148 µM (inactive) | O=C(CSc1nnnn1-c1ccccc1)c1ccn(CC2CCCO2)c1 (centres undefined)
> 148 µM (inactive) | COc1ccc2nc(NC(=O)c3ccc(C)c(C)c3)sc2c1
> 148 µM (inactive) | Cc1ccccc1C(=O)Nc1nc2ccc(S(C)(=O)=O)cc2s1
> 148 µM (inactive) | CS(=O)(=O)c1ccc2nc(NC(=O)c3cccc(Cl)c3)sc2c1
> 148 µM (inactive) | Cc1cc(C(=O)CSc2nnnn2-c2ccc(Cl)cc2)c(C)n1CC1CCCO1 (centres undefined)
> 148 µM (inactive) | CS(=O)(=O)c1ccc2nc(NC(=O)c3cccc(F)c3)sc2c1
> 148 µM (inactive) | Cc1cc(C(=O)CSc2nnnn2-c2cccc(F)c2)c(C)n1CC1CCCO1 (centres undefined)
> 148 µM (inactive) | Cc1ccccc1-n1nnnc1SCC(=O)c1cc(C)n(CC2CCCO2)c1C (centres undefined)
inactive | CS(=O)(=O)c1ccc2nc(NC(=O)c3ccc(Cl)cc3)sc2c1
> 148 µM (inactive) | COCCn1c(C)cc(C(=O)CSc2nnnn2-c2ccccc2)c1C
> 148 µM (inactive) | COc1ccccc1C(=O)Nc1nc2ccc(S(C)(=O)=O)cc2s1
> 148 µM (inactive) | Cc1cc(C(=O)CSc2nnnn2C)c(C)n1CC1CCCO1 (centres undefined)
> 148 µM (inactive) | Cc1ccc(C(=O)Nc2nc3cc(F)ccc3s2)cc1C
inactive | Cc1cc(C(=O)CSc2nnnn2-c2ccccc2)c(C)n1C
> 148 µM (inactive) | Cc1cc(C(=O)CSc2nnnn2-c2ccccc2)c(C)n1Cc1cccs1
inactive | Cc1cccc(C(=O)Nc2nc3ccc(S(C)(=O)=O)cc3s2)c1
> 148 µM (inactive) | Cc1cccc(-n2nnnc2SCC(=O)c2cc(C)n(CC3CCCO3)c2C)c1 (centres undefined)
> 148 µM (inactive) | COc1ccc2sc(NC(=O)c3ccc(C)c(C)c3)nc2c1
inactive | COc1cccc(C(=O)Nc2nc3ccc(S(C)(=O)=O)cc3s2)c1
> 16.4 µM (inactive) | COc1ccc(-n2nnnc2SCC(=O)c2cc(C)n(CC3CCCO3)c2C)cc1 (centres undefined)
